Data on twelve compounds can be found in ChEMBL document CHEMBL1125777, “Nonpeptidic angiotensin II antagonists: synthesis and in vitro activity of a series of novel naphthalene and tetrahydronaphthalene derivatives” (J Med Chem, 1991).

The species entered for experiment [1] is Oryctolagus cuniculus. The experiment can be described thus: Inhibition of all induced contractions of rabbit aortic rings. The experiment is classed as functional. The conditions noted are these: Aorta. An outline of the steps:
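Thoracic aorta rings (2-3 mm) from male Chinchilla rabbits (2-2.5 kg), 2 g resting tension, modified Krebs-Henseleit, 37 °C, 95% O2/5% CO2, equilibrated ≥1 h. Isometric contraction to 10 nM angiotensin II every 20 min. After two control responses, graded compound concentrations (3-4 per ring) applied 5 min before each challenge. DMSO vehicle controls.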

Experiment [2] addresses T1, Type-1 angiotensin II receptor B (Rattus norvegicus, UniProt P29089).
T1 sequence (P29089 whole entry): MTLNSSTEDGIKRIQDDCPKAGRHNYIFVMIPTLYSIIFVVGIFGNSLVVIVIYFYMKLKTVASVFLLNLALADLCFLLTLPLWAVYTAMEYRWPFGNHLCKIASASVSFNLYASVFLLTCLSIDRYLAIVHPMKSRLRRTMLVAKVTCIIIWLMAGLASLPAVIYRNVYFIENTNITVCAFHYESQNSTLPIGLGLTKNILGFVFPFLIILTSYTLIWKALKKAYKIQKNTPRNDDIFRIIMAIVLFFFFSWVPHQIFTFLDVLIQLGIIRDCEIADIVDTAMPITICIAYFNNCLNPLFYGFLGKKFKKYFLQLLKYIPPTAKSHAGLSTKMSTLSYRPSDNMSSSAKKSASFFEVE
In words: Binding affinity against angiotensin II receptor in rat smooth muscle cell preparations. The procedure, abridged:
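Membranes from cultured rat aortic smooth muscle cells (passages 5-20, DMEM with 15% FCS). Bound/free separated by filtration, filter radioactivity counted. Nonspecific binding defined with 1 μM unlabeled AII. IC50 from four-parameter logistic fit. Duplicate tests.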

Experiment [3] concerns the target T1, Type-1 angiotensin II receptor B. The experiment can be described thus: Binding affinity against Angiotensin II receptor in rat smooth muscle cell preparations. The procedure, abridged: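 Membranes from cultured rat aortic smooth muscle cells (passages 5-20, DMEM with 15% FCS). 20-60 μg protein incubated 60 min at 25 or 30 °C with radiotracer (150 pM) and varying unlabeled competitor concentrations. Bound/free separated by filtration, filter radioactivity counted. Nonspecific binding defined with 1 μM unlabeled AII. IC50 from four-parameter logistic fit. Duplicate tests.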

In the case of `CCCCc1nc(Cl)c(CO)n1Cc1ccc(-c2ccccc2-c2nnn[nH]2)cc1` [LOSARTAN], in experiment [1], the IC50 worked out at 0.024 µM.

For the compound `CCCCc1nc(Cl)c(CO)n1Cc1cccc2c(-c3nn[nH]n3)cccc12`, the IC50 in experiment [1] came to 0.7 µM; in experiment [2], 1.1 µM.

With `CCCCc1nc(CO)c(Cl)n1Cc1ccc2c(c1)CCC(C(=O)O)C2` (stereo not given), the 50% inhibitory concentration (IC50) in experiment [1] stood at 0.3 µM; in experiment [2], 1.1 µM.

`CCCCc1nc(Cl)c(CO)n1Cc1ccc2ccc(-c3nn[nH]n3)cc2c1`: the half-maximal inhibitory concentration (IC50) in experiment [3] came out at 20 µM.

On to `CCCCc1nc(Cl)c(CO)n1Cc1ccc2c(c1)CCC(C(=O)O)C2` (stereo not given), for which the IC50 in experiment [1] is 1.2 µM; in experiment [2], 8.9 µM.

As for `CCCCc1nc(CO)c(Cl)n1Cc1ccc2c(c1)CCC(c1nnn[nH]1)C2` (stereo not given), the IC50 in experiment [1] turned out to be 0.56 µM.

On to `CCCCc1nc(Cl)c(CO)n1Cc1ccc2cc(-c3nn[nH]n3)ccc2c1`, for which the IC50 in experiment [1] was determined as 1.6 µM; in experiment [2] it was 0.6 µM.

For `CCCCc1nc(CO)c(Cl)n1Cc1ccc2cc(-c3nnn[nH]3)ccc2c1`, the IC50 in experiment [1] came out at 0.12 µM; in experiment [3] it was 0.2 µM.

The compound `CCCCc1nc(Cl)c(CO)n1Cc1ccc2c(c1)CCC(C)(C(=O)O)C2` (stereo not given) displayed a half-maximal inhibitory concentration (IC50) in experiment [1] of 2.2 µM. This counts as single-digit micromolar.

Regarding `CCCCc1nc(Cl)c(CO)n1Cc1ccc2c(c1)CCC(c1nnn[nH]1)C2` (stereo not given), the values for the IC50 in experiment [1] and in experiment [2] were 1.9 µM and 5.4 µM, respectively.

Regarding `CCCCc1nc(Cl)c(CO)n1Cc1cccc2cc(-c3nnn[nH]3)ccc12`, the IC50 came to 2.6 µM in experiment [1] and 4.1 µM in experiment [2].

With `CCCCc1nc(CO)c(Cl)n1Cc1ccc2c(c1)CCC(C)(C(=O)O)C2` (stereo not given), the results for the 50% inhibitory concentration (IC50) in experiment [1] and in experiment [2] were 2.7 µM and 2.8 µM, respectively.

By IC50 is commonly meant the concentration needed to halve the response being measured. Low values mean greater potency, high ones weaker potency.
